The nature of experiment [1]: inhibitors of TNFa-induced NFkB p65 translocation, primary screen, imaging, HUVEC, MLSMR starter and 10KST1 sets (AID 438).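 Also: compound added about 3h40 before a 20 min TNFalpha stimulation.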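 As to inhibition: signal is the nuclear over cytoplasmic p65 intensity ratio per well.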 To be noted: HUVEC TNFa-induced p65 nuclear translocation; cell count: measured here: nuclei count (cytotoxicity indicator), at 2.08 µM; inhibition: at 2 µM, stronger effect = higher value, 0% TNFa-plus-vehicle, 100% no-TNFa wells.
The nature of experiment [2]: inhibitors of mutant huntingtin aggregation, primary screen, imaging, exon1htt(103Q)mCFP cells, high-content imaging (AID 483;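 active = visual image review flags a hit and inhibition of aggregation exceeds 20%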;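 also: compound exposure lasted 3 days before fixation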;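 as to nuclei count: percent of the per-plate median nuclei count of sample wells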). The conditions noted are these: exon1htt(103Q)mCFP cell line, aggregate imaging, at 2 µM; inhibition of aggregation: stronger effect = higher value; nuclei count: measured here: cell count, toxicity.
Experiment [3] can be described thus: inhibitors of E-selectin induction by TNFa, primary screen, imaging, HUVEC, immunofluorescence, MLSMR starter and 10KST1 sets (AID 487;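 active = visually confirmed hit in the image check and inhibition above 20%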;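 as to inhibition: signal is fraction of cell area covered by stained E-selectin grains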;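 as to nuclei count: 100% = median nuclei count of all wells on the same plate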). To be noted: HUVEC TNFalpha-induced E-selectin immunofluorescence imaging, at 2 µM; inhibition: stronger effect = higher value; nuclei count: measured here: cell number, toxicity.
In experiment [4] the target is Voltage-gated potassium channel subunit beta-2 (Rattus norvegicus) (UniProt P62483). The experiment can be described thus: KvBeta enzyme negative modulators, primary screen, biochemical, NADPH fluorescence (AID 622;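 active = fluorescence slope higher than the sample average by over 3 SD, cut at about -0.22 in these data, passing the limit was not always enough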;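 also: slope of raw intensity against log time taken from 70 to 1610 s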). The conditions noted are these: recombinant KvBeta, 4-cyanobenzaldehyde reduction, at 10 µM, stronger effect = higher value.
Voltage-gated potassium channel subunit beta-2 (Rattus norvegicus), sequence (P62483 whole entry, looked up): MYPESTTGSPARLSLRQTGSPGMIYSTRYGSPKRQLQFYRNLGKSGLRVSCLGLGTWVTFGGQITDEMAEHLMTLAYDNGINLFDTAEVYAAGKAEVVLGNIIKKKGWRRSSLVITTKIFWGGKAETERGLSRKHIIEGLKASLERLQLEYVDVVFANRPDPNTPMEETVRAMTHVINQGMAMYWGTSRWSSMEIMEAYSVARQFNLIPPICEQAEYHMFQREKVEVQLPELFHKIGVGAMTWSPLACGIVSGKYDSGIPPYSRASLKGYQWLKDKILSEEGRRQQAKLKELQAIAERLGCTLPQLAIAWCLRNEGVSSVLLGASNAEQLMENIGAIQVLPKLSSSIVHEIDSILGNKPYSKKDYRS
Experiment [5] has the same target. Kind of experiment: KvBeta positive modulators, primary screen, biochemical, NADPH fluorescence (AID 623;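 active = NADPH fluorescence slope more negative than the mean of all samples by about 3 SD, 99.7% confidence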;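 also: fluorescence intensity change per second fitted from 20 to 320 s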). The conditions noted are these: Recombinant KvBeta, NADPH fluorescence decrease slope, 10 min; at 10 µM; stronger effect = lower value.
Experiment [6] has as its target Muscarinic acetylcholine receptor M4 (Homo sapiens) (UniProt P08173). The experiment can be described thus: compounds altering M4/GIRK thallium flux, either direction, primary screen, M4 allosteric agonist project, cell-based, HEK293 M4/GIRK, BTC-AM (AID 625;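 active = fluorescence slope after compound addition differing from the mean of all tested samples at 99.7% confidence, mostly higher but some lower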;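 also: thallium influx through GIRK channels coupled to M4 in HEK293 cells with BTC-AM dye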). The conditions noted are these: at 10 µM, actives lie on both sides. Summed up:
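System: HEK293 cells with M4 receptor and GIRK channels | Incubation: Cells overnight at 37 °C, BTC-AM loading 1 h, reads 2 min total | Technique: Kinetic BTC-AM fluorescence sampled at 1 Hz, 10 s pre-addition baseline | Measure: Post-addition slope, 15–24 s, of baseline-normalized fluorescence | Control set: Carbachol positive, DMSO negative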

Experiment [7] in a line: inhibitors of Sendai virus-induced IRF3 signaling, primary screen, TLR/RLR signaling modifier project, cell-based, Sendai virus stimulus, luciferase, 10K MLSCN set (AID 602276;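 active = inhibition at or above 50% at 10 µM; inactive = inhibition below 50%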;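 also: firefly luciferase from ISG56 promoter only with Renilla not read in this screen; 0% = Sendai virus plus DMSO and 100% = medium plus DMSO without virus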). The conditions noted are these: HEK293 RL24 IRF3 luciferase reporter, at 10 µM, stronger effect = higher value.
Experiment [8] can be described thus: inhibitors of poly I:C-induced TLR3 signaling, primary screen, cell-based, poly I:C stimulus, luciferase, 10K MLSCN set (AID 602277;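 active = inhibition of the reporter signal at or above 50%; inactive = inhibition below 50%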). The conditions noted are these: HEK293-TLR3 RL24 IRF3 luciferase reporter, at 10 µM, stronger effect = higher value.

Experimental findings from PubChem BioAssay are described below.

The source made the active and inactive calls.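 The calls were made as follows, unless noted: active = inhibition above 20% together with a positive visual image hit; inconclusive = visual image hit but inhibition not above 20%; inactive = no visual image hit.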

Muscarinic acetylcholine receptor M4 (Homo sapiens), sequence (P08173 whole entry, looked up): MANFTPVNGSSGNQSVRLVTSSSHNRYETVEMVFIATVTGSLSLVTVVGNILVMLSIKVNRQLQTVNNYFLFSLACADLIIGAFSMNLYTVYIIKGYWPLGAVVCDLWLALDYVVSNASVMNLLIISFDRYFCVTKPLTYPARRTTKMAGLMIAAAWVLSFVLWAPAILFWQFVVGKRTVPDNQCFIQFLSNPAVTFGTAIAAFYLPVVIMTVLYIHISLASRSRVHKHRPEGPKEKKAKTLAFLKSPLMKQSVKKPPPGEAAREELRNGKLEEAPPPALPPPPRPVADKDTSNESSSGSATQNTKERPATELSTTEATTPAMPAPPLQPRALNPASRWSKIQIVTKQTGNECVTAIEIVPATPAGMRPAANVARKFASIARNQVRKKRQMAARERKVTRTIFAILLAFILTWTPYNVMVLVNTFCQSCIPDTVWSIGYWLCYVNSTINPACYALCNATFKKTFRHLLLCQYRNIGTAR

What is called inhibition is the drop in the measured response relative to a control, in per cent. On to `CCOC(=O)CSc1cn2c(n1)CCC2`, for which, in experiment [1], the cell count is 547. Also, the inhibition in experiment [1] was -10.9% (inactive); in experiment [3] it was -25.8% (inactive); in experiment [7] it was -11.5% (inactive); in experiment [8] it was -11.4% (inactive). The inhibition of aggregation in experiment [2] is 14.3% (inactive). In addition, the values for the nuclei count in experiment [2] and in experiment [3] were 66.8% and 89.1%, respectively. Further, the fluorescence slope is -0.595 (inactive) in experiment [4] and 0.00761 (inactive) in experiment [6]. Also, the NADPH fluorescence slope in experiment [5] was 1.5e-05 (inactive).
As to `O=C1CC2CS(=O)(=O)CC2N1c1ccc(Oc2ccccc2)cc1` (stereo not given), the cell count in experiment [1] was 330. For the same molecule, the inhibition in experiment [1] was 3.1% (inactive); in experiment [3], -33.8% (inactive); in experiment [7], 17.3% (inactive); in experiment [8], 33% (inactive). In addition, the inhibition of aggregation in experiment [2] was 5.7% (inactive). The figures for the nuclei count in experiment [2] and in experiment [3] were 88.5% and 106%, respectively. In addition, the fluorescence slope is -0.395 (inactive) in experiment [4] and 0.00573 (inactive) in experiment [6]. The NADPH fluorescence slope in experiment [5] was -8.8e-05 (inactive).
Turning to `COc1ccc(C(F)(F)F)cc1NC(=O)c1nc2nc(C)cc(C(F)F)n2n1`, the cell count in experiment [1] was found to be 800. Also, the inhibition was 16.4% (inactive) in experiment [1], -22.3% (inactive) in experiment [3], 5.86% (inactive) in experiment [7] and 10.9% (inactive) in experiment [8]. Besides, the inhibition of aggregation in experiment [2] was 14.9% (inactive). The nuclei count in experiment [2] amounted to 94.5%; in experiment [3], 103%. For the same molecule, the fluorescence slope in experiment [4] was -0.498 (inactive); in experiment [6] it was 0.00547 (inactive). Besides, the NADPH fluorescence slope in experiment [5] was -2e-05 (inactive).
As to `CC1(C)CC(=O)c2cc(OCC(=O)N3CCN(c4ccccc4F)CC3)ccc2O1`, the cell count in experiment [1] came to 550. The inhibition was -19.1% (inactive) in experiment [1], -101% (inactive) in experiment [3], 19.9% (inactive) in experiment [7] and 0.776% (inactive) in experiment [8]. In addition, in experiment [2], the inhibition of aggregation was -3.9% (inactive). In addition, the figures for the nuclei count in experiment [2] and in experiment [3] were 94.6% and 118%, respectively. In addition, the results for the fluorescence slope in experiment [4] and in experiment [6] were -0.288 (inactive) and 0.00419 (inactive), respectively. In addition, the NADPH fluorescence slope in experiment [5] is -5.4e-06 (inactive).
Regarding `O=C(NCc1cccnc1)c1ccccc1Br`, in experiment [1], the cell count came out at 397. In addition, the inhibition in experiment [1] was -0.5% (inactive); in experiment [3], -18.8% (inactive); in experiment [7], 15.2% (inactive); in experiment [8] it was 20.8% (inactive). Moreover, in experiment [2], the inhibition of aggregation is 4.6% (inactive). Besides, the nuclei count in experiment [2] is 104%; in experiment [3], 112%. Besides, the fluorescence slope in experiment [4] is -0.521 (inactive); in experiment [6], 0.00504 (inactive). Also, the NADPH fluorescence slope in experiment [5] is -1.1e-05 (inactive).
With `O=c1c2ccccc2c(C=Nc2ccc(Cl)cn2)c(O)n1-c1cc(Cl)ccc1N1CCOCC1`, the cell count in experiment [1] turned out to be 164. For the same molecule, the inhibition in experiment [1] is 14.4% (inactive); in experiment [3] it was -0.8% (inactive); in experiment [7], 7.35% (inactive); in experiment [8] it was -5.13% (inactive). Further, the inhibition of aggregation in experiment [2] is -6.2% (inactive). For the same molecule, the results for the nuclei count in experiment [2] and in experiment [3] were 83.8% and 90.3%, respectively. The figures for the fluorescence slope in experiment [4] and in experiment [6] were -0.551 (inactive) and 0.00995 (inactive), respectively. For the same molecule, the NADPH fluorescence slope in experiment [5] is -6e-05 (inactive).
In the case of `CCOC(=O)C1CCN(C(=O)c2c(-c3c(Cl)cccc3Cl)noc2C)CC1`, in experiment [1], the cell count is 376. Also, the inhibition is 1.6% (inactive) in experiment [1], -89.8% (inactive) in experiment [3], 4.89% (inactive) in experiment [7] and 12.6% (inactive) in experiment [8]. Besides, the inhibition of aggregation in experiment [2] was 20.9% (inactive). The nuclei count in experiment [2] stood at 94.8%; in experiment [3], 110%. The fluorescence slope in experiment [4] is -0.557 (inactive); in experiment [6], 0.00598 (inactive). Moreover, the NADPH fluorescence slope in experiment [5] was -4.4e-05 (inactive).
Consider `Cc1cccc(C(=O)N2CCN(C(=O)c3cccc(C)c3)C(C)C2)c1` (stereo not given), for which the cell count in experiment [1] came to 394. Besides, the inhibition in experiment [1] is -3.8% (inactive); in experiment [3], -31.8% (inactive); in experiment [7] it was -15.5% (inactive); in experiment [8], -12% (inactive). In addition, the inhibition of aggregation in experiment [2] was 3.6% (inactive). For the same molecule, the nuclei count stood at 113% in experiment [2] and 114% in experiment [3]. For the same molecule, the fluorescence slope was -0.311 (inactive) in experiment [4] and 0.00692 (inactive) in experiment [6]. The NADPH fluorescence slope in experiment [5] was 1.4e-05 (inactive).
As for `COc1ccc(C2=Nn3c(nnc3-c3cccnc3)SC2)cc1`, in experiment [1], the cell count came out at 367. Also, the inhibition in experiment [1] was -0.8% (inactive); in experiment [3], 25.5% (inactive); in experiment [7] it was 5.59% (inactive); in experiment [8], 7.82% (inactive). Further, in experiment [2], the inhibition of aggregation was 6.7% (inactive). Further, the figures for the nuclei count in experiment [2] and in experiment [3] were 104% and 109%, respectively. The fluorescence slope was -0.464 (inactive) in experiment [4] and 0.00808 (inactive) in experiment [6]. Besides, in experiment [5], the NADPH fluorescence slope is 1.1e-05 (inactive).
For `COCCCNC(=O)CC(NS(=O)(=O)c1ccc(Cl)cc1)c1ccco1` (stereo not given), the cell count in experiment [1] was found to be 402. Further, the inhibition in experiment [1] was 0.3% (inactive); in experiment [3] it was -62.8% (inactive); in experiment [7] it was 11.7% (inactive); in experiment [8], 20.4% (inactive). The inhibition of aggregation in experiment [2] was -20.4% (inactive). In addition, the nuclei count in experiment [2] is 112%; in experiment [3], 121%. The fluorescence slope in experiment [4] was -0.541 (inactive); in experiment [6], 0.00644 (inactive). Besides, in experiment [5], the NADPH fluorescence slope was -4.5e-05 (inactive).
